What was measured:
J774.A1 = experiment: Antiproliferative activity against mouse J774.A1 cells after 72 hrs by MTT conversion assay; type: cell-based; details: J774.A1, 72 h
Method in brief: (§1)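 Cells (3.4 × 10^4) plated in 96-well plates and left to adhere 2 h at 37 °C, 5% CO2/95% air; medium replaced, 1:4 serial dilutions of compound added, incubated 72 h. Viability by MTT conversion, OD read at 620 nm; % dead cells = 100 − (OD treated/OD control) × 100. 6-mercaptopurine serial dilutions run in some experiments.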

WEHI-164 = experiment: Antiproliferative activity against mouse WEHI164 cells after 72 hrs by MTT conversion assay; type: functional, cell-based; details: WEHI-164, 72 h; method in brief: as §1
HEK293 = experiment: Antiproliferative activity against human HEK293 cells after 72 hrs by MTT conversion assay; type: cell-based; details: HEK293, 72 h; method in brief: as §1

Structure (SMILES) | IC50 (J774.A1) [µM] | IC50 (WEHI-164) [µM] | IC50 (HEK293) [µM]
C[C@@H]1O[C@@H](O[C@H]2[C@H](O)[C@@H](O)[C@H](OC[C@H]3O[C@@H](OC(=O)[C@]45CCC(C)(C)C[C@H]4C4=CC[C@@H]6[C@@]7(C)CC[C@H](O[C@H]8OC[C@H](O)[C@H](O[C@@H]9O[C@H](CO)[C@@H](O[C@@H]%10O[C@H](CO)[C@@H](O)[C@H](O)[C@H]%10O)[C@H](O)[C@H]9O)[C@H]8O)C(C)(C)[C@@H]7CC[C@@]6(C)[C@]4(C)CC5)[C@H](O)[C@@H](O)[C@@H]3O)O[C@@H]2CO)[C@H](O)[C@H](O)[C@H]1O | 3 |  | 
CC1(C)CC[C@]2(C(=O)O[C@@H]3O[C@H](CO)[C@@H](O)[C@H](O)[C@H]3O)[C@H](O)C[C@]3(C)C(=CC[C@@H]4[C@@]5(C)CC[C@H](O[C@@H]6O[C@H](C(=O)O)[C@@H](O)[C@H](O)[C@H]6O[C@@H]6O[C@H](CO)[C@@H](O)[C@H](O)[C@H]6O)C(C)(C)[C@@H]5CC[C@]43C)[C@@H]2C1 | 0.19 | 0.34 | 0.23
C[C@@H]1O[C@@H](O[C@H]2[C@H](O)[C@@H](O)[C@H](OC[C@H]3O[C@@H](OC(=O)[C@]45CCC(C)(C)C[C@H]4C4=CC[C@@H]6[C@@]7(C)CC[C@H](O[C@H]8OC[C@H](O)[C@H](O[C@@H]9O[C@H](CO)[C@@H](O)[C@H](O)[C@H]9O)[C@H]8O)C(C)(C)[C@@H]7CC[C@@]6(C)[C@]4(C)CC5)[C@H](O)[C@@H](O)[C@@H]3O)O[C@@H]2CO)[C@H](O)[C@H](O)[C@H]1O | 3.6 | 7 | 
C[C@@H]1O[C@@H](O[C@H]2[C@H](O)[C@@H](O)[C@H](OC[C@H]3O[C@@H](OC(=O)[C@]45CCC(C)(C)C[C@H]4C4=CC[C@@H]6[C@@]7(C)CC[C@H](O[C@@H]8O[C@H](C(=O)O)[C@@H](O)[C@H](O)[C@H]8O[C@@H]8O[C@H](CO)[C@@H](O)[C@H](O)[C@H]8O)C(C)(C)[C@@H]7CC[C@@]6(C)[C@]4(C)CC5)[C@H](O)[C@@H](O)[C@@H]3O)O[C@@H]2CO)[C@H](O)[C@H](O)[C@H]1O | 6.9 |  | 
C[C@@H]1O[C@@H](O[C@H]2[C@H](O)[C@@H](O)[C@H](OC[C@H]3O[C@@H](OC(=O)[C@]45CCC(C)(C)C[C@H]4C4=CC[C@@H]6[C@@]7(C)CC[C@H](O[C@H]8OC[C@H](O)[C@H](O)[C@H]8O)C(C)(C)[C@@H]7CC[C@@]6(C)[C@]4(C)CC5)[C@H](O)[C@@H](O)[C@@H]3O)O[C@@H]2CO)[C@H](O)[C@H](O)[C@H]1O | 2.5 | 3.4 | 
C[C@@H]1O[C@@H](O[C@H]2[C@H](O)[C@@H](O)[C@H](O[C@@H]3[C@@H](O)[C@H](OC[C@H]4O[C@@H](OC(=O)[C@]56CCC(C)(C)C[C@H]5C5=CC[C@@H]7[C@@]8(C)CC[C@H](O[C@H]9OC[C@H](O)[C@H](O[C@@H]%10O[C@H](CO)[C@@H](O[C@@H]%11O[C@H](CO)[C@@H](O)[C@H](O)[C@H]%11O)[C@H](O)[C@H]%10O)[C@H]9O)C(C)(C)[C@@H]8CC[C@@]7(C)[C@]5(C)C[C@H]6O)[C@H](O)[C@@H](O)[C@@H]4O)O[C@H](CO)[C@H]3O)O[C@@H]2CO)[C@H](O)[C@H](O)[C@H]1O | 0.32 | 1.7 | 1.3
CC1(C)CC[C@]2(C(=O)O[C@@H]3O[C@H](CO)[C@@H](O)[C@H](O)[C@H]3O)CC[C@]3(C)C(=CC[C@@H]4[C@@]5(C)CC[C@H](O[C@H]6OC[C@H](O)[C@H](O[C@@H]7O[C@H](CO)[C@@H](O)[C@H](O)[C@H]7O)[C@H]6O)C(C)(C)[C@@H]5CC[C@]43C)[C@@H]2C1 | 3.9 | 4.6 | 
C[C@@H]1O[C@@H](O[C@H]2[C@H](O)[C@@H](O)[C@H](O[C@@H]3[C@@H](O)[C@H](OC[C@H]4O[C@@H](OC(=O)[C@]56CCC(C)(C)C[C@H]5C5=CC[C@@H]7[C@@]8(C)CC[C@H](O[C@H]9OC[C@H](O)[C@H](O[C@@H]%10O[C@H](CO)[C@@H](O[C@@H]%11O[C@H](CO)[C@@H](O)[C@H](O)[C@H]%11O)[C@H](O)[C@H]%10O)[C@H]9O)C(C)(C)[C@@H]8CC[C@@]7(C)[C@]5(C)CC6)[C@H](O)[C@@H](O)[C@@H]4O)O[C@H](CO)[C@H]3O)O[C@@H]2CO)[C@H](O)[C@H](O)[C@H]1O | 9 |  | 

Reference: ChEMBL document CHEMBL1157383, “Antiproliferative oleanane saponins from Meryta denhamii” (J Nat Prod, 2008)
